What was measured:
[1] = in vitro microsomal stability; type: in vitro ADME
[2] = in vitro plasma stability; type: in vitro ADME
[3] = target: AKT1 (PKB alpha) (Homo sapiens, UniProt P31749); assay: AKT1 in vitro kinase assay; type: biochemical
Summary of the method: (§1)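 Z′-LYTE assay. Enzyme per 10 μL reaction: AKT1 0.34–7.65 ng, AKT2 1–40 ng, or AKT3 0.56–8.3 ng. Reaction contained 2 μM Ser/Thr 06 peptide, ATP at Km, 50 mM HEPES pH 7.5, 0.01% BRIJ-35, 10 mM MgCl2 and 1 mM EGTA. After 1 h, Development Reagent A (1:2048) protease cleaved non-phosphorylated peptide. Read-out was the coumarin 445 nm/fluorescein 520 nm emission ratio; curves were fitted.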

[4] = target: T1, IKBKB (IKK beta) (Homo sapiens, UniProt O14920); assay: IKKβ; type: biochemical; conditions: for IKKβ in vitro kinase inhibition (in words): stated for IKKs
T1 sequence (O14920 1-756): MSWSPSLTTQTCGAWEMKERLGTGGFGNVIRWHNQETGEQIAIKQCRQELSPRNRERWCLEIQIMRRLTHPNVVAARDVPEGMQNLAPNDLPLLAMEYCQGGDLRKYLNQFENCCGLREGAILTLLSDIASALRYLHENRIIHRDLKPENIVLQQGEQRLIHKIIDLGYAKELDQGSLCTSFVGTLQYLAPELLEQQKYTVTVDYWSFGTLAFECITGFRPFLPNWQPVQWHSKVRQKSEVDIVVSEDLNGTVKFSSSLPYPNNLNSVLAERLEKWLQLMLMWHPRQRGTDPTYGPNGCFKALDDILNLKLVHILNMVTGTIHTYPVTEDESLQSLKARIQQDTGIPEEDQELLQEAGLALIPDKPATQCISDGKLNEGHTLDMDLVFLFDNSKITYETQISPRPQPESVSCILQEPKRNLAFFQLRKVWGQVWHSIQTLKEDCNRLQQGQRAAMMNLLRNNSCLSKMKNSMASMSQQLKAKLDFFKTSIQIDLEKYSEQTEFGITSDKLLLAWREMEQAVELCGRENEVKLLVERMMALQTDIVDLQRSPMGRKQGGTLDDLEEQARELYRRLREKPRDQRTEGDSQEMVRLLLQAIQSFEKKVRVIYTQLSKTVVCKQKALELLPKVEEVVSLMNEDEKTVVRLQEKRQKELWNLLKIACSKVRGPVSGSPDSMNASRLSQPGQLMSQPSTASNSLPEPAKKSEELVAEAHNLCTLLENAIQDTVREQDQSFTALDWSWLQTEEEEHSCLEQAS
Summary of the method: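 Z′-LYTE format. Development used Reagent B (1:64) protease; read-out was the coumarin 445 nm/fluorescein 520 nm emission ratio. Where noted, IC50 was predicted from % inhibition at 10 μM test compound, mean of two experiments.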

[5] = target: T2, CHUK (IKK alpha) (Homo sapiens, UniProt O15111); assay: IKKα; type: biochemical; conditions: for IKKα in vitro kinase inhibition (in words): stated for IKKs
T2 sequence (O15111 1-745): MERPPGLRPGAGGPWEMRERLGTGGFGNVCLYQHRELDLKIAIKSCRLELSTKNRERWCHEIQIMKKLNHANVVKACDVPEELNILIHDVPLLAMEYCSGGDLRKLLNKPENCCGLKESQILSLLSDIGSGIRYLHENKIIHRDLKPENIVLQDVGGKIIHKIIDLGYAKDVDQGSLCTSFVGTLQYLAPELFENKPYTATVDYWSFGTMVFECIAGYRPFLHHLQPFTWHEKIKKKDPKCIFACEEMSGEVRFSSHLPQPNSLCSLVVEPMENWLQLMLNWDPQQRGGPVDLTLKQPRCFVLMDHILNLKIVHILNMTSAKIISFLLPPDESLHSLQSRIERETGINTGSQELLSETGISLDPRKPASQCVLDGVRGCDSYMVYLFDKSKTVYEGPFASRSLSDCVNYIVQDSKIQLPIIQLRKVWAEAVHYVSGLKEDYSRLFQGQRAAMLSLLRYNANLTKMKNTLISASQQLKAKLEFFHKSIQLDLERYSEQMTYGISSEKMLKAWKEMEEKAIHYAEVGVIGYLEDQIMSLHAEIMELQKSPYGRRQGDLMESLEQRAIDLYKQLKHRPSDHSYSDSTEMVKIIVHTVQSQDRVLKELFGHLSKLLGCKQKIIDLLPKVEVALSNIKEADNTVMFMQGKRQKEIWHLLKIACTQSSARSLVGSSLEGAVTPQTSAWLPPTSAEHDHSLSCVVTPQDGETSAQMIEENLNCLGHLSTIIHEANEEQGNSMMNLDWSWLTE
Summary of the method: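 ADAPTA ADP-detection format. Detection mix added EDTA (stop), europium-labelled anti-ADP antibody and Alexa Fluor 647 ADP tracer; ADP formation was taken from the emission ratio. Where noted, IC50 was predicted from % inhibition at 1 μM test compound, mean of two experiments.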

[6] = target: AKT2 (PKB beta) (Homo sapiens, UniProt P31751); assay: AKT2 in vitro kinase assay; type: biochemical
Summary of the method: as §1

[7] = target: AKT3 (PKB gamma) (Homo sapiens, UniProt Q9Y243); assay: AKT3 in vitro kinase assay; type: biochemical
Summary of the method: as §1

Sequence of AKT2 (PKB beta) (P31751 whole entry): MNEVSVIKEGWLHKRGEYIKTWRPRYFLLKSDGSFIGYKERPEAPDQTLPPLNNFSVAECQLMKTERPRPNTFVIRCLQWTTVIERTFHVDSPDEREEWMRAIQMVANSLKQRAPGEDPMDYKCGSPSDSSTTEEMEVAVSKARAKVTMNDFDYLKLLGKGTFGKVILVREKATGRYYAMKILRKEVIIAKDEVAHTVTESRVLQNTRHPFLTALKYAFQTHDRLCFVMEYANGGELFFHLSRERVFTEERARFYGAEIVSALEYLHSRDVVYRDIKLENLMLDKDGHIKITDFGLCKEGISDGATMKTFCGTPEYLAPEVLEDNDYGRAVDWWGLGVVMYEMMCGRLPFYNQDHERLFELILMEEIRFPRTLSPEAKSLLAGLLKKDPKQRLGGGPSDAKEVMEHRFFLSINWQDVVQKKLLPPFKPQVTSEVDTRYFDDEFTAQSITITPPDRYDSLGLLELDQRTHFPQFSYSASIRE
Sequence of AKT3 (PKB gamma) (Q9Y243 whole entry): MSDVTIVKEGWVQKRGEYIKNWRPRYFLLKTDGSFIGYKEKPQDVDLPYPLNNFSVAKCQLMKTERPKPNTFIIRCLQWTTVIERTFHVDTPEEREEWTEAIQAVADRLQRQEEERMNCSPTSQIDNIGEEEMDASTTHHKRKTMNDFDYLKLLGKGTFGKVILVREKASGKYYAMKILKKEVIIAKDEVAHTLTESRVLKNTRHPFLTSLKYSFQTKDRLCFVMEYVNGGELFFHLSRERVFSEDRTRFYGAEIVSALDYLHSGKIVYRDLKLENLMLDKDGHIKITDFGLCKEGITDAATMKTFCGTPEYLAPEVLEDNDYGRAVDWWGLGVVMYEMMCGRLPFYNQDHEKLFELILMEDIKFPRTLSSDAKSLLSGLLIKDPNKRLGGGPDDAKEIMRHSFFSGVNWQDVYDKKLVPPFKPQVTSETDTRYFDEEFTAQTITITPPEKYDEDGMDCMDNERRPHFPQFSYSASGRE
Sequence of AKT1 (PKB alpha) (P31749 whole entry): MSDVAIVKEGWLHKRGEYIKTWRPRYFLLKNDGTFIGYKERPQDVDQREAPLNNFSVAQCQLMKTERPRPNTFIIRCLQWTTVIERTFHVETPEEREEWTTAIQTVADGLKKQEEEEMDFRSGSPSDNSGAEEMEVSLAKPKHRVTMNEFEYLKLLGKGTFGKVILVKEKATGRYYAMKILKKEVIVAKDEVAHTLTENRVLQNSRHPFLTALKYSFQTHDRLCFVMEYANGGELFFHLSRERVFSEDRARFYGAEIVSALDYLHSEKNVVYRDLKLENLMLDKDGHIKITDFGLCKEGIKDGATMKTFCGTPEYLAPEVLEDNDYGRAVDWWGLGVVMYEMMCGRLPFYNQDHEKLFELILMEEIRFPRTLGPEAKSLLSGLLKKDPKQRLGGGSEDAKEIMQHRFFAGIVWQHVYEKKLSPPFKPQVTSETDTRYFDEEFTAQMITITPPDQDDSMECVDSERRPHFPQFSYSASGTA

Compound | IC50 [3] | IC50 [4] | IC50 [5] | other results
O=C(/C=C/c1nc2ccccc2[nH]1)c1c(O)nc2ccc(Cl)cc2c1-c1ccccc1 [compound 1, (E)-3-(3-(1H-benzo[d]imidazol-2-yl)acryloyl)-6-chloro-4-phenylquinolin-2(1H)-one] | 6.22 µM | 2.3 µM | 3.85 µM | microsomal stability [1]: favorable; plasma stability [2]: favorable; IC50 [6]: 4.24 µM; IC50 [7]: 10.9 µM
Cn1c(/C=C/C(=O)c2c(-c3ccccc3)c3cc(Cl)ccc3[nH]c2=O)nc2ccccc21 [compound 39, (E)-6-chloro-3-(3-(1-methyl-1H-benzo[d]imidazol-2-yl)acryloyl)-4-phenylquinolin-2(1H)-one] | > 100 µM |  |  | AKT1 in vitro inhibition (in words) [3]: inactive
Cc1ccc2[nH]c(/C=C/C(=O)c3c(-c4ccccc4)c4cc(Cl)ccc4[nH]c3=O)nc2c1 [compound 40, (E)-6-chloro-3-(3-(5-methyl-1H-benzo[d]imidazol-2-yl)acryloyl)-4-phenylquinolin-2(1H)-one] | 43.3 µM | 9.6 µM | 8.03 µM | IC50 [6]: 5 µM; IC50 [7]: 8.4 µM
O=C(/C=C/c1nc2cc(Br)ccc2[nH]1)c1c(-c2ccccc2)c2cc(Cl)ccc2[nH]c1=O [compound 41, (E)-3-(3-(5-bromo-1H-benzo[d]imidazol-2-yl)acryloyl)-6-chloro-4-phenylquinolin-2(1H)-one] | 14 µM |  |  | 
O=C(/C=C/c1nc2ccccc2[nH]1)c1c(-c2ccccc2)c2ccccc2[nH]c1=O [compound 43, (E)-3-(3-(1H-benzo[d]imidazol-2-yl)acryloyl)-4-phenylquinolin-2(1H)-one] | 5.2 µM |  |  | 
O=C(/C=C/c1nc2ccccc2[nH]1)c1c(-c2ccccc2)c2cc(Br)ccc2[nH]c1=O [compound 44, (E)-3-(3-(1H-benzo[d]imidazol-2-yl)acryloyl)-6-bromo-4-phenylquinolin-2(1H)-one] | 4.48 µM | 5.6 µM | 6.02 µM | IC50 [6]: 1.72 µM; IC50 [7]: 8.85 µM
Cc1ccc2[nH]c(=O)c(C(=O)/C=C/c3nc4ccccc4[nH]3)c(-c3ccccc3)c2c1 [compound 45, (E)-3-(3-(1H-benzo[d]imidazol-2-yl)acryloyl)-6-methyl-4-phenylquinolin-2(1H)-one] | 6.26 µM | 7.9 µM | 29.1 µM | IC50 [7]: 5.53 µM
Cn1c(=O)c(C(=O)/C=C/c2nc3cc(F)ccc3[nH]2)c(-c2ccccc2)c2cc(Cl)ccc21 [compound 46, (E)-6-chloro-3-(3-(5-fluoro-1H-benzo[d]imidazol-2-yl)acryloyl)-1-methyl-4-phenylquinolin-2(1H)-one] | 17.2 µM |  |  | 
O=C(/C=C/c1nc2cc(F)c(F)cc2[nH]1)c1c(-c2ccc(F)cc2)c2cc(F)ccc2[nH]c1=O [compound 48, (E)-3-(3-(5,6-difluoro-1H-benzo[d]imidazol-2-yl)acryloyl)-6-fluoro-4-(4-fluorophenyl)quinolin-2(1H)-one] | 15.9 µM | 16 µM | 13.1 µM | 
O=C(/C=C/c1nc2cc(F)c(F)cc2[nH]1)c1c(-c2ccc(F)cc2)c2cc(Cl)ccc2[nH]c1=O [compound 49, (E)-6-chloro-3-(3-(5,6-difluoro-1H-benzo[d]imidazol-2-yl)acryloyl)-4-(4-fluorophenyl)quinolin-2(1H)-one] | 30.4 µM | 15.4 µM | 7.12 µM | 
Cc1ccc(-c2c(C(=O)/C=C/c3nc4cc(F)c(F)cc4[nH]3)c(=O)[nH]c3ccc(Cl)cc23)cc1 [compound 50, (E)-6-chloro-3-(3-(5,6-difluoro-1H-benzo[d]imidazol-2-yl)acryloyl)-4-(p-tolyl)quinolin-2(1H)-one] | > 50 µM |  |  | 
O=C(/C=C/c1nc2cc(F)c(F)cc2[nH]1)c1c(-c2ccc(Cl)cc2)c2cc(Cl)ccc2[nH]c1=O [compound 51, (E)-6-chloro-4-(4-chlorophenyl)-3-(3-(5,6-difluoro-1H-benzo[d]imidazol-2-yl)acryloyl)quinolin-2(1H)-one] | > 50 µM |  |  | 
COc1ccc(-c2c(C(=O)/C=C/c3nc4cc(F)c(F)cc4[nH]3)c(=O)[nH]c3ccc(Cl)cc23)cc1 [compound 52, (E)-6-chloro-3-(3-(5,6-difluoro-1H-benzo[d]imidazol-2-yl)acryloyl)-4-(4-methoxyphenyl)quinolin-2(1H)-one] | > 50 µM |  |  | 
CCOc1ccc(-c2c(C(=O)/C=C/c3nc4cc(F)c(F)cc4[nH]3)c(=O)[nH]c3ccc(Cl)cc23)cc1 [compound 53, (E)-6-chloro-3-(3-(5,6-difluoro-1H-benzo[d]imidazol-2-yl)acryloyl)-4-(4-ethoxyphenyl)quinolin-2(1H)-one] | > 50 µM |  |  | 
O=C(/C=C/c1nc2cc(F)c(F)cc2[nH]1)c1c(-c2ccc(F)c(F)c2)c2cc(F)ccc2[nH]c1=O [compound 54, (E)-3-(3-(5,6-difluoro-1H-benzo[d]imidazol-2-yl)acryloyl)-4-(3,4-difluorophenyl)-6-fluoroquinolin-2(1H)-one] | 44.5 µM | 16.4 µM | 7.2 µM | 
O=C(/C=C/c1nc2cc(F)c(F)cc2[nH]1)c1c(-c2ccc(F)c(F)c2)c2cc(Cl)ccc2[nH]c1=O [compound 55, (E)-6-chloro-3-(3-(5,6-difluoro-1H-benzo[d]imidazol-2-yl)acryloyl)-4-(3,4-difluorophenyl)quinolin-2(1H)-one] | > 50 µM | 17.8 µM | 12.1 µM | 
O=C(NCc1nc2ccccc2[nH]1)c1c(-c2ccccc2)c2cc(Cl)ccc2[nH]c1=O [compound 58, N-((1H-benzo[d]imidazol-2-yl)methyl)-6-chloro-2-oxo-4-phenyl-1,2-dihydroquinoline-3-carboxamide] |  |  |  | AKT1 in vitro inhibition (in words) [3]: completely inactive; IKKβ in vitro kinase inhibition (in words) [4]: completely inactive; IKKα in vitro kinase inhibition (in words) [5]: completely inactive
O=C(CCc1nc2ccccc2[nH]1)c1c(-c2ccccc2)c2cc(Cl)ccc2[nH]c1=O [compound 59, 3-(3-(1H-benzo[d]imidazol-2-yl)propanoyl)-6-chloro-4-phenylquinolin-2(1H)-one] |  |  |  | AKT1 in vitro inhibition (in words) [3]: completely inactive; IKKβ in vitro kinase inhibition (in words) [4]: completely inactive; IKKα in vitro kinase inhibition (in words) [5]: completely inactive
